The source made the active and inactive calls. The calls are words filed in the database; no cut-off is given here.

Test [1] concerns the target T1, Progesterone receptor (Homo sapiens) (UniProt P06401).
T1 sequence (whole entry): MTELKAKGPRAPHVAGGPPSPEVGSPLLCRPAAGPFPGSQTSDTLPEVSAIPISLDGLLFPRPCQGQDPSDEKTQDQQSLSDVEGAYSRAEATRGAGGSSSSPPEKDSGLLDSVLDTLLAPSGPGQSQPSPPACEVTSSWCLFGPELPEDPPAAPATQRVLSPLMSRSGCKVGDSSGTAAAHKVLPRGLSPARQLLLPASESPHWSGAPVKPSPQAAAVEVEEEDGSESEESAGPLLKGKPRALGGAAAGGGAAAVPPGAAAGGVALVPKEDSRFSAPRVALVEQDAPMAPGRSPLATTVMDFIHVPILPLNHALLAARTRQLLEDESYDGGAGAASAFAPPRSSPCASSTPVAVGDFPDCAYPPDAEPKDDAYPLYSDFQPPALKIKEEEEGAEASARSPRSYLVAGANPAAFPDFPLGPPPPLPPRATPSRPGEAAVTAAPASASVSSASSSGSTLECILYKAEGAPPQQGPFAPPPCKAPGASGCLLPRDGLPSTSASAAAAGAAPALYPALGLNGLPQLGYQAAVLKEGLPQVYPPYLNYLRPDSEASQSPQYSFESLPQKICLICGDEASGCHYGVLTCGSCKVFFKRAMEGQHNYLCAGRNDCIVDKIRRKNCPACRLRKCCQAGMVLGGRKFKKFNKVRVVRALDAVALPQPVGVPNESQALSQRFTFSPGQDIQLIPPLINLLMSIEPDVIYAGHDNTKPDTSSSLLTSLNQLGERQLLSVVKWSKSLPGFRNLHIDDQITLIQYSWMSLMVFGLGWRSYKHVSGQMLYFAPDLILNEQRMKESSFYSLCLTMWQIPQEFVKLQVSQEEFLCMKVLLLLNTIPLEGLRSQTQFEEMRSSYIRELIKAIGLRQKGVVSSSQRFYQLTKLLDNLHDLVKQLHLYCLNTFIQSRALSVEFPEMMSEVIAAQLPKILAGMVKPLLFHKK
Put plainly: Agonist activity at human progesterone receptor relative to progesterone. It counts as functional.

The target of test [2] is T2, Progesterone receptor (Homo sapiens, UniProt P06401).
T2 sequence (P06401 whole entry): T1 sequence (whole entry)
The test can be described thus: Agonist activity at human progesterone receptor in human T47D cells assessed as alkaline phosphatase activity. It counts as functional, cell-based.

The target in test [3] is T1, Progesterone receptor (Homo sapiens). Put plainly: Agonist activity at human progesterone receptor in human T47D cells assessed as alkaline phosphatase activity relative to progesterone. It counts as functional, cell-based.
The target in test [4] is T2, Progesterone receptor. Put plainly: Binding affinity at human progesterone receptor.
The target of test [5] is T2, Progesterone receptor. The test can be described thus: Agonist activity at human progesterone receptor. The class given is functional.
The species entered for test [6] is Rattus norvegicus. Put plainly: Progestational activity in estrone-treated ovariectomized rat assessed as effect on uterine epithelial cell height. It counts as functional, organism-based. The procedure, abridged: (§1)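 Ovariectomized rats were treated with estrone, alone or combined with test progestin, and compared with vehicle and estrone-only groups. Endpoints were uterine epithelial cell height, vaginal epithelial thickness and mammary alveolar bud proliferation.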

The species entered for test [7] is Rattus norvegicus. The test can be described thus: Progestational activity in estrone-treated ovariectomized rat assessed as effect on vaginal epithelial thickness. The class given is functional, organism-based. Summed up: as §1
The species entered for test [8] is Rattus norvegicus. The test can be described thus: Progestational activity in estrone-treated ovariectomized rat assessed as reduction of breast alveolar bud proliferation. It counts as functional, organism-based. The procedure, abridged:
as §1

For test [9], the species on record is Rattus norvegicus. Put plainly: Progestational activity in estrone-treated ovariectomized rat assessed as inhibition of medroxyprogesterone acetate-induced effect on uterine epithelial cell height. It counts as functional, organism-based. Summed up:
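Antagonist mode of the estrone-treated ovariectomized rat multi-endpoint model: compound was combined with MPA plus estrone, with vehicle and estrone-only groups. Endpoints were uterine epithelial cell height, vaginal epithelial thickness and mammary alveolar bud proliferation.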

For the next test, the target named is T3, Androgen receptor (Homo sapiens, UniProt P10275).
T3 sequence (P10275 whole entry): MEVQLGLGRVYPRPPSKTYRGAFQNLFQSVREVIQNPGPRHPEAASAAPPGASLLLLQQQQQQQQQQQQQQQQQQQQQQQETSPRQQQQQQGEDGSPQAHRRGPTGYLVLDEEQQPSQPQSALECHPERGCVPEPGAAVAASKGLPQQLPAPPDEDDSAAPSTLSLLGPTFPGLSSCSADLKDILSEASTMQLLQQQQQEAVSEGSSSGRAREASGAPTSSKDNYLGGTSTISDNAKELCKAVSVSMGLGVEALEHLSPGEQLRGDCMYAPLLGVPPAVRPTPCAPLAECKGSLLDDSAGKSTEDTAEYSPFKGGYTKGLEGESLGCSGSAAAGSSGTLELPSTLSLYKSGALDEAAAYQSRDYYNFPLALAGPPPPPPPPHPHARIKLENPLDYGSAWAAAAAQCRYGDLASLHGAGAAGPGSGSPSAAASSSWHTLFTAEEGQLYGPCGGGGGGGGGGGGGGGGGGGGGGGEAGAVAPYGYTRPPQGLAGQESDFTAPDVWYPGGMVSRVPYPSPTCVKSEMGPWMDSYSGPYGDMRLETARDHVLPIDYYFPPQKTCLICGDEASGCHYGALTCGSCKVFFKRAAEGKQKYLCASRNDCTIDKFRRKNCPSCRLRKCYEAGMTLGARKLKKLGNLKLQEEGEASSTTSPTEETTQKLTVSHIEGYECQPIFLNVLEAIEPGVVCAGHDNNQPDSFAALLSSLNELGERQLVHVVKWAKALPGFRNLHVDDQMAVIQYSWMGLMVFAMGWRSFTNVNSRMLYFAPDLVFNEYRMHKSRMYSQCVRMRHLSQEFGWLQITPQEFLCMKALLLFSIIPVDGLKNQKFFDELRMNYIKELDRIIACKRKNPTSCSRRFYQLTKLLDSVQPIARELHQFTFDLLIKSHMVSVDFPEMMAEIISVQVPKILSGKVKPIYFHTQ
The test can be described thus: Agonist activity at human androgen receptor. The class given is functional.

The next test addresses T4, Glucocorticoid receptor (Homo sapiens, UniProt P04150).
T4 sequence (P04150 whole entry): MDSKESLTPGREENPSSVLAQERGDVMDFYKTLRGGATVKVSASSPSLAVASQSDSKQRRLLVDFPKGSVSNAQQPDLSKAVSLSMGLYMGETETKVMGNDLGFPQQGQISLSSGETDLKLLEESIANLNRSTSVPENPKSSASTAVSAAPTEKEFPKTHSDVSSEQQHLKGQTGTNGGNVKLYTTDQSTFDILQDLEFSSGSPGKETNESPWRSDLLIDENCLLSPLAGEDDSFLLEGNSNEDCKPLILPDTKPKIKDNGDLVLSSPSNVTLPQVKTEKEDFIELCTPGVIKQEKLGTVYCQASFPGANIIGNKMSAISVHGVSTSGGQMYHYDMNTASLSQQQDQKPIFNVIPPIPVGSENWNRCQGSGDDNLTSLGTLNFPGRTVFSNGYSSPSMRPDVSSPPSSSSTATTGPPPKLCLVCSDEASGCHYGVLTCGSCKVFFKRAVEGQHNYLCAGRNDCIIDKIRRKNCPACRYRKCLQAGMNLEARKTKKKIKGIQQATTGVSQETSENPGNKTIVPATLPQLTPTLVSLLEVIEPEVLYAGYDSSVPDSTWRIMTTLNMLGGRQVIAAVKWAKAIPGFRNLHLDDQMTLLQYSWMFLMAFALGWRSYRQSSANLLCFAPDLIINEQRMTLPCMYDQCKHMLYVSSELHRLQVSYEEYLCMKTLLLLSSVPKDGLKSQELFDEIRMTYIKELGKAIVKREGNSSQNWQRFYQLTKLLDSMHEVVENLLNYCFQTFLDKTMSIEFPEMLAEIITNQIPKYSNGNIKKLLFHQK
Put plainly: Antagonist activity at human glucocorticoid receptor. The class given is functional.

The target in test [10] is T5, Mineralocorticoid receptor (Homo sapiens, UniProt P08235).
T5 sequence (P08235 whole entry): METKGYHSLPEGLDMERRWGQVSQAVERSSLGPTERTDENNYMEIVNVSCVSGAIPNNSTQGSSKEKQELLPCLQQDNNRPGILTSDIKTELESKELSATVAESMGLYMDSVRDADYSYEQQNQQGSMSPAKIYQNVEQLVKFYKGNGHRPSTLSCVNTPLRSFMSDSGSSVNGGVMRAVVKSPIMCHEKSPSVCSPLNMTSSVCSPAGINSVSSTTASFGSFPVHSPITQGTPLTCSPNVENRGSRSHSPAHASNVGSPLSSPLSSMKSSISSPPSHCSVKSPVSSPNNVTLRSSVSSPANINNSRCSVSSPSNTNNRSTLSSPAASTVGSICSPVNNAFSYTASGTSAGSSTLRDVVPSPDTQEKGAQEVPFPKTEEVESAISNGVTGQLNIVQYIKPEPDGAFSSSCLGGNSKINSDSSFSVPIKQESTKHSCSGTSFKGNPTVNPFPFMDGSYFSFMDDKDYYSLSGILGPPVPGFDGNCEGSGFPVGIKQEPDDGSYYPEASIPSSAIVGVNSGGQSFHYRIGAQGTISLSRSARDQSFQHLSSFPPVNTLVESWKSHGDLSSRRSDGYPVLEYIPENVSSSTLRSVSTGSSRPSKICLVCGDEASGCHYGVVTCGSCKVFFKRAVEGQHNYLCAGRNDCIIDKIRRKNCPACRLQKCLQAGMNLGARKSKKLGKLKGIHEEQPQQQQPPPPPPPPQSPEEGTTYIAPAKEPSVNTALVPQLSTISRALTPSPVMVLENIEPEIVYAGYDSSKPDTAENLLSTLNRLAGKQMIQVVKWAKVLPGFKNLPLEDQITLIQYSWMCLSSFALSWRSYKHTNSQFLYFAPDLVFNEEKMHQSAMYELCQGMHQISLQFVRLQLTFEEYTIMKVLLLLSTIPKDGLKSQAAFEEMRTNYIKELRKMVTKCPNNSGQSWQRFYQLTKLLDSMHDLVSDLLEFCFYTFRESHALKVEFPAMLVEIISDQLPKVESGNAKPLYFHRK
The test can be described thus: Antagonist activity at human mineralocorticoid receptor. It counts as functional.

A word on the EC50: it is the midpoint of the concentration-response curve. For orientation: Ki means the equilibrium dissociation constant of an inhibitor or competing ligand from its target. Read a low Ki as a stronger hold on the target. For the compound `CC1=CC(C)(C)Nc2ccc3c(c21)[C@H]([C@H]1CCC[C@@]2(C)O[C@@H]12)Oc1c(F)cc(F)cc1-3`, the Efficacy was 177% in test [1] and 59% in test [3]. The EC50 at Progesterone receptor [2] was 2.8 nM; on Progesterone receptor [5], 0.4 nM. On Progesterone receptor [4], this compound returned a Ki of 1.2 nM.
As to `CC(=O)O[C@]1(C(C)=O)CC[C@H]2[C@@H]3C[C@H](C)C4=CC(=O)CC[C@]4(C)[C@H]3CC[C@@]21C`, the Efficacy in [1] and in test [3] was 98% throughout. Besides, the outcome in the test listed under Rattus norvegicus [6], in the test listed under Rattus norvegicus [7] and in the test filed under Rattus norvegicus [8] was Active.
On to `C[C@@H]1C[C@@H]2C(=C3CCC(=O)C=C31)[C@@H](c1ccc(N(C)C)cc1)C[C@@]1(C)[C@H]2CC[C@@]12CCCO2`, for which the outcome in the test filed under Rattus norvegicus [9] was Active.
Regarding `CC1=CC(C)(C)Nc2ccc3c(c21)[C@H]([C@H]1CCCC(C)=C1C)Oc1c(F)cc(F)cc1-3` (racemic), the Efficacy in [1] amounted to 97%; in test [3], 66%. Besides, the EC50 was determined as 96 nM on Progesterone receptor [2] and 10.7 nM at Progesterone receptor [5].
In the case of `CC1=CC(C)(C)Nc2ccc3c(c21)[C@H]([C@@H]1C=CCCC1)Oc1c(F)cc(F)cc1-3` (racemic), the Efficacy is 171% in test [1] and 66% in test [3]. The EC50 on Progesterone receptor [2] turned out to be 27 nM; on Progesterone receptor [5], 3.4 nM. The affinity at Progesterone receptor [4], expressed as Ki, was 4.8 nM.
In test [1], `CC1=C[C@@H]([C@@H]2Oc3c(F)cc(F)cc3-c3ccc4c(c32)C(C)=CC(C)(C)N4)CCC1` (racemic) displayed an Efficacy of 162%.
On to `CC1=C[C@H]([C@@H]2Oc3c(F)cc(F)cc3-c3ccc4c(c32)C(C)=CC(C)(C)N4)CCC1` (racemic), for which the Efficacy in [1] was found to be 100%; in test [3], 63%.
In test [1], `CC1=C[C@@H]([C@@H]2Oc3c(F)cc(F)cc3-c3ccc4c(c32)C(C)=CC(C)(C)N4)CCC1` (stereo in doubt; (+)-5d) registered an Efficacy of 11%.
What is called IC50 is the midpoint of a concentration-inhibition curve. Compound `CC1=C[C@@H]([C@@H]2Oc3c(F)cc(F)cc3-c3ccc4c(c32)C(C)=CC(C)(C)N4)CCC1` (stereo in doubt; (-)-5c) displayed an EC50 on Androgen receptor of 1800 nM. Besides, the 50% inhibitory concentration (IC50) at Glucocorticoid receptor was found to be 34 nM; in test [10], 1350 nM.

Values taken from ChEMBL document CHEMBL1157537 (J Med Chem, 2008).
